pEC50, pIC50: −log10 of the molar value.
What was measured:
[1] = Half life in rat at 2 mg/kg, iv; type: ADME, organism-based; design: dose 2 mg/kg, route intravenous; conditions: in vivo
In short: (§1)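 Rats dosed orally at 4 mg/kg and intravenously at 2 mg/kg. Plasma parameters were Cmax and AUC, plus t1/2, Vdss and clearance after the IV dose. Apparent oral bioavailability was derived from both routes.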

[2] = AUC in rat at 4 mg/kg, po or 2 mg/kg, iv; type: ADME, organism-based; conditions: plasma; in short: as §1
[3] = target: Human immunodeficiency virus type 1 reverse transcriptase (Human immunodeficiency virus 1, UniProt Q72547, L100I); test: Inhibition of HIV1 reverse transcriptase L100I mutant
[4] = target: Human immunodeficiency virus type 1 reverse transcriptase (Human immunodeficiency virus 1, UniProt Q72547, Y188L); test: Inhibition of HIV1 reverse transcriptase Y188L mutant
[5] = Clearance in rat at 4 mg/kg, po or 2 mg/kg, iv; type: ADME, organism-based; conditions: in vivo; in short: as §1
[6] = target: Human immunodeficiency virus type 1 reverse transcriptase (Human immunodeficiency virus 1, UniProt Q72547, V106A); test: Inhibition of HIV1 reverse transcriptase V106A mutant
[7] = target: Human immunodeficiency virus type 1 reverse transcriptase (Human immunodeficiency virus 1, UniProt Q72547); test: Inhibition of wild type HIV1 reverse transcriptase
[8] = Oral bioavailability in rat at 4 mg/kg, po; type: ADME, organism-based; conditions: in vivo; in short: as §1
[9] = test system: Human immunodeficiency virus 1; test: Antiviral activity against HIV1 NL4-3 containing reverse transcriptase K103N mutation infected in human CEM-SS cells assessed as inhibition of virus-induced cytopathic effect; type: functional, organism-based; conditions: Human immunodeficiency virus 1, NL4-3, CEM-SS
[10] = test system: Human immunodeficiency virus 1; test: Antiviral activity against HIV1 NL4-3 containing reverse transcriptase Y181C mutation infected in human CEM-SS cells assessed as inhibition of virus-induced cytopathic effect; type: functional, organism-based; conditions: Human immunodeficiency virus 1, NL4-3, CEM-SS
[11] = Cmax in rat at 4 mg/kg, po; type: ADME, organism-based; design: dose 4 mg/kg, route oral; conditions: in vivo; in short: as §1
[12] = test system: Human immunodeficiency virus 1; test: Antiviral activity against wild type HIV1 NL4-3 infected in human CEM-SS cells assessed as inhibition of virus-induced cytopathic effect; type: functional, organism-based; conditions: Human immunodeficiency virus 1, NL4-3, CEM-SS
[13] = Toxicity in human CEM-SS cells; type: cell-based; conditions: read-out: TC50 (the source's name)
[14] = test system: Human immunodeficiency virus 1; test: Antiviral activity against wild type HIV1 assessed as inhibition of virus-induced cytopathic effect by cell based assay; type: functional, organism-based
In short: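 Cell-based cytoprotection assay. The endpoint is EC50, the concentration giving 50% inhibition of the virus-induced cytopathic effect. Virus and cells were either HIV-1RF in CEM-SS cells or HIV-1IIIB in MT-4 cells.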

[15] = Volume of distribution at steady state in rat at 4 mg/kg, po or 2 mg/kg, iv; type: ADME, organism-based; conditions: in vivo, read-out: Vdss; in short: as §1

Row | pIC50 [7] | pEC50 [14] | Structure (SMILES) | further results
1 | 7.15 | 8.00 | CN(Cc1ccc2occc2c1)c1nc(O)nc(Nc2c(F)cc(F)cc2-c2ccccc2)n1 | 
2 | 7.10 | 8.15 | Cc1cccc(-c2ccoc2)c1Nc1nc(O)nc(N(C)Cc2ccc3occc3c2)n1 | 
3 | 7.05 | 6.89 | Cc1cccc(-c2ccccc2)c1Nc1nc(O)nc(N(C)Cc2ccc3c(c2)OCO3)n1 | 
4 | 5.01 | 4.90 | Cc1cccc(-c2ccccc2)c1Oc1nc(O)nc(NCc2ccc3occc3c2)n1 | 
5 | 4.63 | 5.40 | Cc1cccc(-c2ccccc2)c1Nc1nc(O)nc(OCc2ccc3occc3c2)n1 | 
6 | < 4.00 | < 4.30 | Cc1cccc(-c2ccccc2)c1Oc1nc(N)nc(NCc2ccc3occc3c2)n1 | 
7 | < 4.00 |  | Fc1cccc(-c2ccccc2)c1Nc1nc(Cl)nc(NCc2ccc3occc3c2)n1 | 
8 | 5.59 | 5.52 | COc1nc(NCc2ccc3occc3c2)nc(Nc2c(C)cccc2-c2ccccc2)n1 | 
9 | 5.46 | 5.14 | Oc1nc(NCc2ccc3cc[nH]c3c2)nc(Nc2ccccc2-c2ccccc2)n1 | 
10 | 4.40 | < 5.00 | Oc1nc(NCc2ccc3cc[nH]c3c2)nc(Nc2cccc(Br)c2)n1 | 
11 | < 4.00 | < 5.00 | Oc1nc(NCc2ccc3cc[nH]c3c2)nc(Nc2cccc(Oc3ccccc3)c2)n1 | 
12 | 6.30 | 6.05 | Cc1cccc(-c2ccccc2)c1Nc1nc(O)nc(NCc2ccc3cc[nH]c3c2)n1 | 
13 | < 4.00 |  | CC(C)(Nc1nc(O)nc(Nc2c(F)cccc2-c2ccccc2)n1)c1ccc2c(c1)OCO2 | 
14 | < 4.00 | < 5.00 | Cc1cccc(-c2ccccc2)c1Nc1nc(O)nc(NCc2ccc3c(ccn3S(C)(=O)=O)c2)n1 | 
15 | 5.36 | 5.55 | Cc1cccc(-c2ccccc2)c1Nc1nc(O)nc(NCc2ccc3c(c2)OCCCO3)n1 | 
16 | 7.15 | 6.70 | Cc1cccc(-c2ccccc2)c1Nc1nc(O)nc(NCc2ccc3occc3c2)n1 | 
17 | 7.05 | 6.40 | Oc1nc(NCc2ccc3occc3c2)nc(Nc2c(F)cccc2-c2ccccc2)n1 | 
18 | 5.29 | 5.82 | Cc1cccc(-c2ccccc2)c1N(C)c1nc(O)nc(NCc2ccc3occc3c2)n1 | 
19 | 5.39 |  | CN(Cc1ccc2occc2c1)c1nc(O)nc(Nc2ccccc2N2CCOCC2)n1 | 
20 | < 4.00 |  | CCN(Cc1ccc2occc2c1)c1nc(O)nc(Nc2c(F)cccc2-c2ccccc2)n1 | 
21 | 7.08 | 6.92 | Cc1cccc(-c2ccccc2)c1Nc1nc(O)nc(N(C)Cc2ccc3occc3c2)n1 | 
22 |  |  | O=C1Nc2ccc(Cl)cc2[C@@](C#CC2CC2)(C(F)(F)F)O1 [EFAVIRENZ] | pEC50 [9]: < 6.00; pEC50 [10]: 8.30; CC50 [13]: > 1000 nM
23 |  |  | Cc1ccnc2c1NC(=O)c1cccnc1N2C1CC1 [NEVIRAPINE] | pEC50 [9]: < 6.00; pEC50 [10]: < 6.00; pEC50 [12]: 6.70; CC50 [13]: > 1000 nM

Row | Structure (SMILES) | pIC50 [7] | pEC50 [14] | further results
24 | CN(Cc1ccc2occc2c1)c1nc(O)nc(Nc2c(F)cccc2-c2ccccc2)n1 | 8.10 | 8.30 | half-life [1]: 1.45 h; AUC [2]: 12.5 µM·h; pIC50 [3]: 7.33; pIC50 [4]: 5.21; clearance [5]: 5.17 mL/min/kg; pIC50 [6]: 5.04; bioavailability [8]: 38%; pEC50 [9]: < 6.00; pEC50 [10]: 7.00; Cmax [11]: 3.8 µM; pEC50 [12]: 8.22; CC50 [13]: > 1000 nM; Vd [15]: 0.35 L/kg
25 | Cc1cccc(-c2ccccc2)c1Nc1nc(O)nc(N(C)Cc2ccc3c(c2)CCO3)n1 | 7.26 | 8.52 | half-life [1]: 1.4 h; AUC [2]: 15.6 µM·h; pIC50 [3]: 7.15; pIC50 [4]: 5.02; clearance [5]: 4.5 mL/min/kg; pIC50 [6]: 4.44; bioavailability [8]: 44%; pEC50 [9]: < 6.00; pEC50 [10]: 6.70; Cmax [11]: 6.1 µM; pEC50 [12]: 8.22; CC50 [13]: > 1000 nM; Vd [15]: 0.32 L/kg
